Data: ChEMBL document CHEMBL1269007, “Synthesis and biological evaluation of Apogossypolone derivatives as pan-active inhibitors of antiapoptotic B-cell lymphoma/leukemia-2 (Bcl-2) family proteins” (J Med Chem, 2010)
Calls of active or inactive are those of the source. The calls are words filed in the database; no cut-off is given here.

Tests used:
[1] = Cytotoxicity against human BP3 cells expressing high level of Bfl-1 and Mcl-1 after 24 hrs by annexin V-FITC and propidium iodide staining; details: BP3, 24 h
Bcl-2-like protein 1 [2] = target: T1, Bcl-2-like protein 1 (Homo sapiens, UniProt Q07817); assay: Binding affinity Bcl-xL at 200 uM by one-dimensional 1H nuclear magnetic resonance spectroscopy
NCI-H460 = assay: Cytotoxicity against human H460 cells expressing high level of Bcl-2 after 72 hrs by ATP-LITE assay; assay type: functional, cell-based; details: NCI-H460, 72 h
Summary of the method: (§1)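 Cells seeded in […] or RPMI1640 with 5 mM L-glutamine, 5% FBS, penicillin/streptomycin; H460 and H1299 at 2000, PC3 at 3000 cells/well. Compounds in 0.1% DMSO final added 24 h after seeding into fresh 5% serum medium; viability by ATP-LITE luminescence after 72 h, normalised to DMSO-treated cells.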

PC-3 = assay: Cytotoxicity against human PC3 cells expressing high level of Bcl-xL after 72 hrs by ATP-LITE assay; assay type: functional, cell-based; details: PC-3, 72 h
Summary of the method: as §1

Mus musculus [3] = assay: Reduction of spleen weight in ip dosed human Bcl2 expressing B6 transgenic BALB/c mouse administered as single dose after 24 hrs; assay type: functional, organism-based
[4] = Cytotoxicity against human RS4:11 cells expressing high level of Bcl-2 and Bcl-xL after 24 hrs by annexin V-FITC and propidium iodide staining; details: RS4-11, 24 h
[5] = Cytotoxicity against human H1299 cells expressing high level of Mcl-1 after 72 hrs by ATP-LITE assay; assay type: functional, cell-based; details: NCI-H1299, 72 h
Summary of the method: as §1

Bcl-2-related protein A1 = target: T2, Bcl-2-related protein A1 (Homo sapiens, UniProt Q16548); assay: Displacement of F-BakBH3 from Bfl-1 after 30 mins by fluorescence polarization assay
T2 sequence (Q16548 whole entry): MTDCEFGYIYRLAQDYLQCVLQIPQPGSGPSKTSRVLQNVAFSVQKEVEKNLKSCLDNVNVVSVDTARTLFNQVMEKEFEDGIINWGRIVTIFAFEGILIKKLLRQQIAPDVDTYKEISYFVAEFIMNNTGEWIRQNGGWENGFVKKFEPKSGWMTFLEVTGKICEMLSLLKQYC

Bcl-2-like protein 1 [6] = target: T1, Bcl-2-like protein 1; assay: Displacement of F-BakBH3 from Bcl-xL after 30 mins by fluorescence polarization assay
Summary of the method: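 GST-Bcl-XL ΔTM (100 nM) preincubated with varying compound concentrations in PBS pH 7.4 for 10 min at room temperature. FITC-labelled Bak BH3 peptide (2.5 μL of 100 nM stock) then added. Polarization read at 480/535 nm after 30 min at room temperature. Wild-type and mutant Bak BH3 peptides served as plate controls. IC50 from sigmoidal dose-response fit; mean of three independent experiments ± SE.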

[7] = Cytotoxicity against human RS4:11 cells expressing high level of Bcl-2 and Bcl-xL after 72 hrs by annexin V-FITC and propidium iodide staining; assay type: functional, cell-based; details: RS4-11, 72 h
[8] = target: Apoptosis regulator Bcl-2 (Homo sapiens, UniProt P10415); assay: Displacement of FITC-Bim BH3 peptide from Bcl-2 after 10 mins by fluorescence polarization assay
[9] = target: Induced myeloid leukemia cell differentiation protein Mcl-1 (Homo sapiens, UniProt Q07820); assay: Displacement of FITC-Bim BH3 peptide from Mcl-1 after 10 mins by fluorescence polarization assay
Mus musculus [10] = assay: Toxicity in human PPC1 cells xenografted nude mouse assessed as mortality at 25 mg/kg, ip administered weekly 3 times; assay type: organism-based, PPC-1; design: dose 25 mg/kg, route intraperitoneal; details: in vivo
Summary of the method: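 PPC-1 flank xenografts (5×10^6 cells s.c.) in female 6-week-old nude mice, size-matched at 200 mm³, 6 per group. Compound given i.p. three times in the first week in ethanol:Cremophor EL:saline 10:10:80 (500 μL); controls got saline. Survival and body weight monitored during week 1.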

Mus musculus [11] = assay: Reduction of spleen weight in human Bcl2 expressing B6 transgenic BALB/c mouse at 60 umol/kg, ip administered as single dose after 24 hrs; assay type: functional; design: scale not given: the % may be the effect or the level left
[12] = Metabolic stability of the compound in rat plasma after 40 mins; assay type: ADME, cell-free; details: read-out: Stability
[13] = Metabolic stability of the compound in rat microsomes after 40 mins; assay type: ADME, Microsome; details: read-out: Stability
Mus musculus [14] = assay: Toxicity in human Bcl2 expressing B6 transgenic BALB/c mouse up to 120 umol/kg, ip administered as single dose after 24 hrs; assay type: organism-based; details: in vivo
Summary of the method: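 B6 Bcl-2 transgenic Balb/c mice, age- and sex-matched, given one intraperitoneal dose (60 or 120 μmol/kg, also 30 μmol/kg) in ethanol:Cremophor EL:saline 10:10:80, 500 μL; survival and signs of toxicity observed over 24 h before sacrifice.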

Mus musculus [15] = assay: Toxicity in human Bcl2 expressing B6 transgenic BALB/c mouse assessed as mortality at 60 umol/kg, ip administered as single dose after 24 hrs; assay type: organism-based; details: in vivo
Summary of the method: (§2)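 Age- and sex-matched B6 Bcl2 transgenic mice (human BCL-2/IgH minigene on Balb/c background, no aggressive lymphoma yet) given a single i.p. injection of compound in 500 μL ethanol:Cremophor EL:saline 10:10:80. Controls received vehicle. Animals sacrificed at 24 h with Avertin; spleen removed and weighed.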

Mus musculus [16] = assay: Toxicity in human Bcl2 expressing B6 transgenic BALB/c mouse assessed as mortality at 30 umol/kg, ip administered as single dose after 24 hrs; assay type: organism-based; details: in vivo
Summary of the method: as §2

Mus musculus [17] = assay: Reduction of spleen weight in human Bcl2 expressing B6 transgenic BALB/c mouse at 30 umol/kg, ip administered as single dose after 24 hrs; assay type: functional; design: scale not given: the % may be the effect or the level left

Chain of Apoptosis regulator Bcl-2 (P10415 whole entry): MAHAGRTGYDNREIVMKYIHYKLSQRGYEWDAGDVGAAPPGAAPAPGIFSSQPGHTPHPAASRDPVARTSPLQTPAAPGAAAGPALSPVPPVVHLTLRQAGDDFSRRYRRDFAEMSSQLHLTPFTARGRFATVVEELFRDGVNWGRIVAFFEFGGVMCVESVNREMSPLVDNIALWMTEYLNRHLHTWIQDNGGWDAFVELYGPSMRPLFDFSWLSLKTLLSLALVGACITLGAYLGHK
T1 sequence (Q07817 whole entry): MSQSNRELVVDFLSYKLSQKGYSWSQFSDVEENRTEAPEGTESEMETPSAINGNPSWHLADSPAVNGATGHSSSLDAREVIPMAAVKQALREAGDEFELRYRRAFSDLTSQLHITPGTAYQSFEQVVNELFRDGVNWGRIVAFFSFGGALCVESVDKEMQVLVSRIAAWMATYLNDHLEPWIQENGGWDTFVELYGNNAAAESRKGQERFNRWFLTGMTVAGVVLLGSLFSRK
Chain of Induced myeloid leukemia cell differentiation protein Mcl-1 (Q07820 whole entry): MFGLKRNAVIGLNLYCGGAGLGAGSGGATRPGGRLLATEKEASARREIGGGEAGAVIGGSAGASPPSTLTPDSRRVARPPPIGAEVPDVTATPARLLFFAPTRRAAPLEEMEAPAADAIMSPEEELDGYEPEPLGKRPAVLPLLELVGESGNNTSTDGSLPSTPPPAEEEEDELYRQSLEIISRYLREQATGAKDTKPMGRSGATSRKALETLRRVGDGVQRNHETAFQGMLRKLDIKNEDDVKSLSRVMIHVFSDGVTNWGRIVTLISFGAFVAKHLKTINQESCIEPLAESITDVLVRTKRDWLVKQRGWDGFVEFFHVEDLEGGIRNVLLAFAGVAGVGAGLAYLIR

SMILES | EC50 [1] [nM] | Activity (Bcl-2-like protein 1 [2]) | EC50 (NCI-H460) [nM] | EC50 (PC-3) [nM] | Activity (Mus musculus [3]) | EC50 [4] [nM] | EC50 [5] [nM] | IC50 (Bcl-2-related protein A1) [nM] | Ki (Bcl-2-related protein A1) [nM] | IC50 (Bcl-2-like protein 1 [6]) [nM] | Ki (Bcl-2-like protein 1 [6]) [nM] | IC50 [8] [nM] | Ki [8] [nM] | IC50 [9] [nM] | Ki [9] [nM] | remaining at 40 min [12] [%] | remaining at 40 min [13] [%] | also measured
CC1=C(C2=C(C)C(=O)c3c(cc(O)c(O)c3CCc3ccc(OC(F)(F)F)cc3)C2=O)C(=O)c2cc(O)c(O)c(CCc3ccc(OC(F)(F)F)cc3)c2C1=O | 16100 | Active | 1440 | 8990 | Dose-dependent effect | 7320 | 2380 |  |  |  |  |  |  |  |  |  |  | 
CC1=C(C2=C(C)C(=O)c3c(cc(O)c(O)c3CCCc3ccc(F)cc3)C2=O)C(=O)c2cc(O)c(O)c(CCCc3ccc(F)cc3)c2C1=O | 14600 | Active | 1480 | 2620 | Dose-dependent effect | 11200 | 1910 |  |  |  |  |  |  |  |  |  |  | 
CC1=C(C2=C(C)C(=O)c3c(cc(O)c(O)c3C(=O)Cc3ccccc3)C2=O)C(=O)c2cc(O)c(O)c(C(=O)Cc3ccccc3)c2C1=O | 9580 | Active | 7380 | 5440 | Dose-dependent effect |  | > 30000 | 690 | 460 | 340 | 240 | 220 | 150 | 350 | 230 |  |  | EC50 [7]: > 30000 nM
Cc1cc2c(C(C)C)c(O)c(O)c(C=O)c2c(O)c1-c1c(C)cc2c(C(C)C)c(O)c(O)c(C=O)c2c1O [GOSSYPOL] |  |  |  |  |  |  |  |  |  |  |  |  |  |  |  |  |  | Activity (Mus musculus [10]): Toxic
CCc1ccc(CCNC(=O)c2c(O)c(O)cc3c2C(=O)C(C)=C(C2=C(C)C(=O)c4c(cc(O)c(O)c4C(=O)NCCc4ccc(CC)cc4)C2=O)C3=O)cc1 |  | Active |  |  | Dose-dependent effect | > 30000 |  | 1250 | 870 | 240 | 160 | 210 | 140 | 320 | 210 |  |  | 
CC1=C(C2=C(C)C(=O)c3c(cc(O)c(O)c3CCC(C)(C)c3ccccc3)C2=O)C(=O)c2cc(O)c(O)c(CCC(C)(C)c3ccccc3)c2C1=O | 30000 | Active | 1620 | 2000 | Dose-dependent effect | 15000 | 2160 |  |  |  |  |  |  |  |  |  |  | 
CC1=C(C2=C(C)C(=O)c3c(cc(O)c(O)c3CC(C)C)C2=O)C(=O)c2cc(O)c(O)c(CC(C)C)c2C1=O |  | Active |  |  | Dose-dependent effect |  |  |  | 930 |  | 370 |  | 170 |  | 310 | 98 | 69 | Activity (Mus musculus [11]): >30%; Activity (Mus musculus [14]): Non-toxic
CC1=C(C2=C(C)C(=O)c3c(cc(O)c(O)c3Cc3ccc(-c4ccccc4)cc3)C2=O)C(=O)c2cc(O)c(O)c(Cc3ccc(-c4ccccc4)cc3)c2C1=O | 810 | Active | 980 | 2970 | Dose-dependent effect | 1740 | 10300 |  |  |  |  |  |  |  |  |  |  | 
CC1=C(C2=C(C)C(=O)c3c(cc(O)c(O)c3CC3CCCC3)C2=O)C(=O)c2cc(O)c(O)c(CC3CCCC3)c2C1=O | 12800 | Active | 700 | 5500 | Dose-dependent effect | 9830 | 2320 |  |  | 2990 | 2000 | 2270 | 1530 | 3080 | 2070 |  |  | 
CC1=C(C2=C(C)C(=O)c3c(cc(O)c(O)c3C(=O)NCc3cccc(C)c3)C2=O)C(=O)c2cc(O)c(O)c(C(=O)NCc3cccc(C)c3)c2C1=O | 21600 | Active | 6160 | 5440 | Dose-dependent effect | > 30000 | > 30000 |  |  |  |  |  |  |  |  |  |  | 
CC1=C(C2=C(C)C(=O)c3c(cc(O)c(O)c3CCc3ccccc3)C2=O)C(=O)c2cc(O)c(O)c(CCc3ccccc3)c2C1=O | 8720 | Active | 1040 | 1400 | Dose-dependent effect |  | 850 | 9720 | 6470 | 1790 | 1200 | 2570 | 1730 | 1290 | 870 | 81 | 89 | EC50 [7]: 4750 nM
CC1=C(C2=C(C)C(=O)c3c(cc(O)c(O)c3C(=O)NCC(C)c3ccccc3)C2=O)C(=O)c2cc(O)c(O)c(C(=O)NCC(C)c3ccccc3)c2C1=O (stereo not drawn) |  | Active |  |  | Dose-dependent effect | > 30000 | > 30000 | 710 | 470 | 320 | 210 | 230 | 150 | 470 | 310 | 91 | 71 | Activity (Mus musculus [15]): Toxic; Activity (Mus musculus [16]): Non-toxic
CC1=C(C2=C(C)C(=O)c3c(cc(O)c(O)c3CCCc3ccccc3)C2=O)C(=O)c2cc(O)c(O)c(CCCc3ccccc3)c2C1=O |  | Active | 920 | 1300 | Dose-dependent effect |  | 1530 | 5270 | 3530 | 1440 | 960 | 2170 | 1450 | 670 | 450 | 87 | 88 | EC50 [7]: 3830 nM
CC1=C(C2=C(C)C(=O)c3c(cc(O)c(O)c3CCC3CCCCC3)C2=O)C(=O)c2cc(O)c(O)c(CCC3CCCCC3)c2C1=O | 15600 | Active | 2200 | 2400 | Dose-dependent effect | 15700 | 1320 |  |  | 12700 | 8400 | 6730 | 4470 | 5900 | 3930 | 74 | 98 | Activity (Mus musculus [14]): Non-toxic
CC1=C(C2=C(C)C(=O)c3c(cc(O)c(O)c3Cc3ccc(Cl)cc3)C2=O)C(=O)c2cc(O)c(O)c(Cc3ccc(Cl)cc3)c2C1=O |  | Active |  |  | Dose-dependent effect |  |  | 700 | 470 | 150 | 110 | 340 | 230 | 400 | 270 |  |  | Activity (Mus musculus [15]): Toxic; Activity (Mus musculus [16]): Non-toxic; Activity (Mus musculus [17]): 76%
